The values that follow come from ChEMBL document CHEMBL2040843, “Synthesis and in vitro stability of nucleoside 5'-phosphonate derivatives” (Eur J Med Chem, 2012).

Activity calls are given as the source filed them.

Broadly, the inhibition is the percentage by which the read-out fell short of the control. As usually defined, the half-life is the time needed for the level to fall by half in the phase considered.

One series has as its system Platelet. The series is described as follows: Induction of platelets aggregation in human platelet rich plasma at 10^-4 M after 3 mins by light transmission aggregometry analysis. It counts as functional, cell-free. In outline:
(§1)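 PRP from citrated whole blood (9:1) of healthy volunteers taken 2 h after an acetylsalicylic acid tablet; centrifuged 150g, 21 °C, 10 min. Pre-warmed PRP at 37 °C with test agent (10^-4 M) or vehicle; aggregation triggered with 10^-6 M ADP; shape change and aggregation followed 3 min by light transmission aggregometry.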

A short description of series [1]: Antiplatelet activity against human platelets assessed as inhibition of ADP-induced platelet aggregation at 10^-4 M after 3 mins by light transmission aggregometry analysis. Type of series: functional. The note with it: 0.05 h. In outline:
as §1

The subject of series [2] is Liver. The series can be described thus: (§2) Metabolic stability in Wistar rat liver homogenates assessed as compound degradation at 50 uM after 6 hrs by HPLC analysis. It counts as ADME, tissue-based. The note with it: tissue homogenate, 6 h, 50 µM. In outline: (§3)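 Male Wistar rat liver washed in ice-cold saline, homogenized in 50 mM Tris-HCl pH 7.4 (4 mL/g); 2000 × g, 10 min, 4 °C supernatant stored −80 °C. Compound from 10^-2 M DMSO stock incubated at 50 μM final, 37 °C, up to 360 min; HPLC with external-standard peak areas. First-order kinetics from semilogarithmic plots; mean ± SD of three independent experiments.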

The next series deals with Blood. The series is described as follows: (§4) Metabolic stability in human whole blood assessed as compound degradation after 6 hrs by HPLC analysis. It counts as ADME, tissue-based. The note with it: blood, 6 h. An outline of the steps:
(§5)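 Compound from 10^-2 M DMSO stock incubated at 50 μM final in whole blood from healthy subjects (3 mL) at 37 °C for intervals up to 360 min. Remaining parent quantified by reversed-phase HPLC, peak areas against external standards; semilogarithmic regression for first-order kinetics; mean ± SD of three independent experiments.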

A short description of series [3]: Half life in Wistar rat liver homogenates at 50 uM by HPLC analysis. It counts as ADME, tissue-based. An outline of the steps: as §3
Series [4] in a line: as §2. It counts as ADME, tissue-based. The note with it: Wistar, liver homogenates, read-out: Drug degradation. In outline:
as §3

Series [5] in a line: as §4. The note with it: whole blood, read-out: Drug degradation. Type of series: ADME, tissue-based. An outline of the steps: as §5
Series [6] deals with Liver. The series is described as follows: Drug degradation in Wistar rat liver homogenates assessed as increase in guanine formation by HPLC analysis. Type of series: ADME, tissue-based. The note with it: tissue homogenate. An outline of the steps:
(§6)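 Supernatant of male Wistar rat liver homogenate (Tris-HCl 50 mM, pH 7.4; 2000 × g) incubated at 37 °C with 50 μM compound up to 360 min. Guanine measured by RP18 HPLC, water/acetonitrile 99:1 with 0.01 M H3PO4, 0.8 mL/min, external-standard peak areas.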

Series [7] has as its system Liver. The series is described as follows: Metabolic stability in Wistar rat liver homogenates assessed as increase in guanine formation by HPLC analysis. Type of series: ADME, tissue-based. The note with it: tissue homogenate. An outline of the steps: as §6

For the molecule `CCOP(=O)(CC(=O)OC[C@H]1O[C@@H](n2c(SC)nc3c(N)ncnc32)[C@H](O)[C@@H]1O)OCC`, the outcome in the series with Platelet was inactive.
On to `CCOP(=O)(CC(=O)NC[C@H]1O[C@@H](n2cnc3c(=O)[nH]cnc32)[C@H](O)[C@@H]1O)OCC`, for which the outcome with Platelet was inactive.
Still for that read-out and setting: with `CCOP(=O)(CC(=O)OC[C@H]1O[C@@H](n2cnc3c(=O)[nH]cnc32)[C@H](O)[C@@H]1O)OCC` the entry was “inactive”; with `CCOP(=O)(CC(=O)OC[C@H]1O[C@@H](n2cnc3c(N)ncnc32)[C@H](O)[C@@H]1O)OCC`, “inactive”.
With `Nc1ncnc2c1ncn2[C@@H]1O[C@H](COC(=O)CP(=O)(O)O)[C@@H](O)[C@H]1O` [ADENOSINE PHOSPHONOACETIC ACID], the result in the series on Platelet was inactive. Further, the inhibition at 100 µM in series [1] is no more than 70%. In addition, the Stability result in the series with Liver [2] and in the series with Blood was “Stable” each time.
As to `CCOP(=O)(CC(=O)OC[C@H](CO)O[C@H](CO)n1cnc2c(N)ncnc21)OCC`, the outcome with Platelet was inactive.
Same read-out and setting: with `CCOP(=O)(CC(=O)NC[C@H](CO)O[C@H](CO)n1cnc2c(N)ncnc21)OCC` the entry was “inactive”; with `Nc1ncnc2c1ncn2[C@@H]1O[C@H](CNC(=O)CP(=O)(O)O)[C@@H](O)[C@H]1O`, “inactive”.
On to `CCOP(=O)(O)CC(=O)OCCOCn1cnc2c(N)ncnc21`, for which the result in the series on Platelet was inactive. The inhibition at 100 µM in series [1] is no more than 70%. The Stability entry in the series on Liver [2] and with Blood was “Stable” throughout.
On to `CCOP(=O)(CC(=O)OC[C@H]1O[C@@H](n2cnc3c(=O)[nH]c(NC(=O)C(C)C)nc32)[C@H](O)[C@@H]1O)OCC`, for which, in the series on Platelet, the result was inactive.
The same measure, in the same setting: with `CCOP(=O)(CC(=O)OCCOCn1cnc2c(N)ncnc21)OCC` the entry was “inactive”; with `CCOP(=O)(CC(=O)NC[C@H]1O[C@@H](n2cnc3c(N)ncnc32)[C@H](O)[C@@H]1O)OCC`, “inactive”.
Turning to `CCOP(=O)(CC(=O)OC[C@H]1O[C@@H](n2cnc3c(=O)[nH]c(N)nc32)[C@H](O)[C@@H]1O)OCC`, in the series with Platelet, the outcome was inactive. Moreover, the inhibition at 100 µM in [1] was no more than 70%. The molecule further gave a half-life at 50 µM in series [3] of 2.33 h. Besides, the metabolised at 6 h, 50 µM in [4] amounted to 80%. Besides, the metabolised at 6 h in series [5] worked out at 20%. Also, the Drug degradation result in the series with Liver [6] is “Active”.
On to `O=C(CP(=O)(O)O)NC[C@H]1O[C@@H](n2cnc3c(=O)[nH]cnc32)[C@H](O)[C@@H]1O`, for which the outcome with Platelet was inactive.
On the same count and under the same terms, with `CC(C)C(=O)Nc1nc2c(ncn2[C@@H]2O[C@H](COC(=O)CP(=O)(O)O)[C@@H](O)[C@H]2O)c(=O)[nH]1` the entry was “inactive”.
For `Nc1nc2c(ncn2[C@@H]2O[C@H](COC(=O)CP(=O)(O)O)[C@@H](O)[C@H]2O)c(=O)[nH]1`, in the series on Platelet, the outcome was inactive.
Regarding `Nc1nc2c(ncn2[C@@H]2O[C@H](CO)[C@@H](O)[C@H]2O)c(=O)[nH]1` [GUANOSINE], in series [3], the half-life at 50 µM is 0.00403 h. The Stability result in the series with Liver [7] is given as “Unstable”.
